Results taken from ChEMBL document CHEMBL4834426, “Antimalarial Benzimidazole Derivatives Incorporating Phenolic Mannich Base Side Chains Inhibit Microtubule and Hemozoin Formation: Structure-Activity Relationship and In Vivo Oral Efficacy Studies” (J Med Chem, 2021).
pIC50: −log10 of the molar value.

Tests used:
Plasmodium falciparum [1] = assay: Antiplasmodial activity against […] Plasmodium falciparum NF54 late gametocytes transfected with GFP-Luc […] at 5 uM incubated for 48 hrs by microscopy based luciferase reporter gene assay relative to control; assay type: functional
Method in brief: (§1)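 NF54-Pfs16-GFP-Luc gametocytes, assays set up day 5 (early, stage II/III) or day 10 (late, stage IV/V). Culture at 2−3% gametocytemia, 1.5% hematocrit, 48 h drug exposure at 37 °C under 90% N₂/5% O₂/5% CO₂. Lysates mixed with luciferin; bioluminescence read with 10 s integration. Dual-point: one biological repeat in technical triplicate. Methylene blue (5 μM) reference.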

Plasmodium falciparum [2] = assay: Antimalarial activity against asexual blood stage multi drug-resistant Plasmodium falciparum K1 infected in erythrocytes assessed as reduction in parasitemia incubated up to 72 hrs by [3H]hypoxanthine incorporation assay; assay type: functional, organism-based
Method in brief: (§2)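 [³H]-Hypoxanthine incorporation assay (modified) on asexual blood-stage P. falciparum in vitro. IC₅₀ values are means of ≥2 independent experiments.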

[3] = Selectivity index, ratio of IC50 for Cytotoxicity against CHO cells assessed as inhibition of cell viability by MTT assay to IC50 for antimalarial activity against asexual blood stage Plasmodium falciparum NF54 assessed as reduction in parasitemia incubated up to 72 hrs by [3H]hypoxanthine incorporation assay; assay type: toxicity, cell-based; settings: hamster, read-out: Selectivity Index
Method in brief: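 Selectivity index is IC₅₀(CHO)/IC₅₀(NF54). […] IC₅₀ came from nonlinear dose-response fitting. Parasite IC₅₀ came from the [³H]-hypoxanthine assay.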

Plasmodium falciparum [4] = assay: Antiplasmodial activity against […] Plasmodium falciparum NF54 early gametocytes transfected with GFP-Luc […] at 1 uM incubated for 48 hrs by microscopy based luciferase reporter gene assay relative to control; assay type: functional; method in brief: as §1
Plasmodium falciparum [5] = assay: Antimalarial activity against asexual blood stage drug-sensitive Plasmodium falciparum NF54 infected in erythrocytes assessed as reduction in parasitemia incubated up to 72 hrs by [3H]hypoxanthine incorporation assay; assay type: functional, organism-based; method in brief: as §2
CHO = assay: Cytotoxicity against CHO cells assessed as inhibition of cell viability by MTT assay; assay type: cell-based; settings: Cricetulus griseus
Plasmodium falciparum [6] = assay: Antiplasmodial activity against […] Plasmodium falciparum NF54 early gametocytes transfected with GFP-Luc […] at 5 uM incubated for 48 hrs by microscopy based luciferase reporter gene assay relative to control; assay type: functional; method in brief: as §1
Plasmodium falciparum [7] = assay: Antiplasmodial activity against […] Plasmodium falciparum NF54 late gametocytes transfected with GFP-Luc […] at 1 uM incubated for 48 hrs by microscopy based luciferase reporter gene assay relative to control; assay type: functional; method in brief: as §1
[8] = Resistance index, ratio of IC50 for antimalarial activity against asexual blood stage multi drug-resistant Plasmodium falciparum K1 to IC50 for antimalarial activity against asexual blood stage drug-sensitive Plasmodium falciparum NF54; assay type: functional
Method in brief: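 Resistance index is IC₅₀(K1)/IC₅₀(NF54). Both IC₅₀s came from the [³H]-hypoxanthine incorporation assay, as means of ≥2 independent experiments.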

Plasmodium falciparum [9] = assay: Antiplasmodial activity against […] Plasmodium falciparum NF54 early gametocytes transfected with GFP-Luc […] incubated for 48 hrs by microscopy based luciferase reporter gene assay relative to control; assay type: functional, organism-based; settings: NF54, 48 h
Method in brief: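 Transgenic NF54-Pfs16-GFP-Luc gametocytes, read by luciferase reporter. Early assays were set up on day 5 (50% stage II/50% stage III) and late assays on day 10 (40% stage IV/60% stage V). Luciferin was added to lysates at room temperature and bioluminescence read. Methylene blue (5 μM) was the reference. Single-point screens at 1 and 5 μM used n=1 in technical triplicate. IC₅₀ came from a normalized nonlinear fit, n≥3 in triplicate.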

SMILES	inhibition at 5 µM (Plasmodium falciparum [1]) [%]	pIC50 (Plasmodium falciparum [2])	selectivity ratio at 72 h [3]	inhibition at 1 µM (Plasmodium falciparum [4]) [%]	pIC50 (Plasmodium falciparum [5])	pIC50 (CHO)	inhibition at 5 µM (Plasmodium falciparum [6]) [%]	inhibition at 1 µM (Plasmodium falciparum [7]) [%]	Ratio IC50 [8]	pIC50 (Plasmodium falciparum [9])
CC(C)(C)NCc1cc(Cl)cc(Nc2nc3ccccc3[nH]2)c1O	0	6.20	> 185	0	6.57	< 4.30	0	0	2.33	–
Cc1cc(CNC(C)(C)C)c(O)c(Nc2nc3cc(F)c(F)cc3[nH]2)c1	0	6.08	64	0	6.59	4.78	31	0	3.19	–
CCN(CC)Cc1ccc(Nc2nc3ccccc3n2Cc2ccc(C(F)(F)F)cc2)cc1O	24	6.06	88.3	36	6.33	4.38	41	2	1.85	–
CN(C)c1ccc2nc3ccc(N(C)C)cc3[s+]c2c1 [METHYLENE BLUE ANHYDROUS]	–	–	–	93	–	–	–	90	–	–
CC(C)(C)NCc1cc(C(C)(C)C)cc(Nc2nc3cc(F)c(F)cc3[nH]2)c1O	0	6.55	228	0	6.82	4.47	0	0	1.87	–
CCN(CC)Cc1cccc(Nc2nc3ccccc3n2Cc2ccc(F)cc2)c1O	58	6.74	> 136	65	6.44	< 4.30	91	36	0.5	5.65
CCN(CC)Cc1cccc(Nc2nc3ccccc3n2Cc2ccc(C#N)cc2)c1O	43	6.18	> 50	47	6.00	< 4.30	69	–	0.66	–
Cc1cc(CNC(C)(C)C)c(O)c(Nc2nc3c(Cl)cc(Cl)cc3[nH]2)c1	0	6.40	117	0	6.66	4.59	0	0	1.81	–
CCN(CC)Cc1ccc(C)c(Nc2nc3ccccc3n2Cc2ccc(C(F)(F)F)cc2)c1O	43	6.03	11.8	18	5.54	4.47	90	29	0.33	–
CCN(CC)Cc1ccc(C)c(Nc2nc3ccccc3n2Cc2ccc(F)cc2)c1O	39	5.88	> 22	14	5.64	< 4.30	24	0	0.58	–
CCN(CC)Cc1cc(Nc2nc3ccccc3[nH]2)ccc1O	28	5.14	> 62	30	6.10	< 4.30	9	0	9.09	–
CCN(CC)Cc1cc(Nc2nc3ccccc3n2Cc2ccc(C(F)(F)F)cc2)ccc1O	45	5.77	44.9	34	6.41	4.76	48	31	4.33	–
Cc1cc(CN)c(O)c(Nc2nc3ccccc3n2Cc2ccc(C(F)(F)F)cc2)c1	0	–	10.4	20	5.26	4.32	38	0	–	–
Cc1cc(CNC(C)(C)C)c(O)c(Nc2nc3ccccc3[nH]2)c1	39	6.10	166	0	6.70	4.48	47	22	3.95	–
CCN(CC)Cc1ccc(Nc2nc3ccccc3[nH]2)cc1O	–	< 5.00	> 26	–	5.73	< 4.30	–	–	> 5.32	–
CCN(CC)Cc1cc(C)cc(Nc2nc3ccccc3n2Cc2ccc(C#N)cc2)c1O	52	6.34	21.8	39	6.19	4.85	98	15	0.71	–
CC(C)(C)NCc1cc(Cl)cc(Nc2nc3cc(F)c(F)cc3[nH]2)c1O	0	6.28	153	0	6.59	4.40	16	0	2.4	–
CCN(CC)Cc1cc(Nc2nc3ccccc3n2Cc2ccc(C#N)cc2)ccc1O	35	5.71	> 106	20	6.33	< 4.30	23	–	4.19	–
CCN(CC)Cc1cccc(Nc2nc3ccccc3[nH]2)c1O	34	6.11	> 89	3	6.25	< 4.30	0	–	1.38	–
CCN(CC)Cc1cc(Nc2nc3ccccc3n2Cc2ccc(F)cc2)ccc1O	39	5.71	17.6	33	6.17	4.92	59	11	2.87	–
CCN(CC)Cc1ccc(C)c(Nc2nc3ccccc3[nH]2)c1O	31	5.79	> 58	3	6.07	< 4.30	32	34	1.88	–
CCN(CC)Cc1ccc(C)c(Nc2nc3ccccc3n2Cc2ccc(C#N)cc2)c1O	22	6.08	> 57	19	6.06	< 4.30	96	0	0.95	–
CCN(CC)Cc1ccc(Nc2nc3ccccc3n2Cc2ccc(C#N)cc2)cc1O	21	6.12	106	38	6.43	4.41	44	–	2.05	–
CC(C)(C)NCc1cc(C(C)(C)C)cc(Nc2nc3ccccc3[nH]2)c1O	0	6.60	> 380	30	7.10	4.52	56	0	3.12	–
CCN(CC)Cc1ccc(Nc2nc3ccccc3n2Cc2ccc(F)cc2)cc1O	36	5.89	71.5	12	6.19	4.34	15	31	2	–
CCN(CC)Cc1cc(C)cc(Nc2nc3ccccc3[nH]2)c1O	37	6.38	> 217	1	6.64	< 4.30	44	–	1.83	–
